Holding throughout (type): functional
Assay [1] is filed under the species Rattus norvegicus. Put plainly: Hypolipidemic effects (low-density lipoprotein (LDL) cholesterol) in male rats. Summed up:
(§1)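 Male rats, 10 per group, fed 7 days on chow with 10% fat (5.5% added peanut oil), 1.5% cholesterol and 0.1% cholic acid. Oral gavage on days 4-7 in 4% acacia, usually 50 mg/kg daily. Fasted overnight, killed day 8, atrial blood into EDTA. Plasma cholesterol, TG and HDL cholesterol (after MnCl2/heparin precipitation) by Autoanalyzer. % change vs controls, Student's t test.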

The species entered for assay [2] is Rattus norvegicus. Put plainly: Hypolipidemic effects(plasma TG) in male rats. In a few lines: as §1
The species entered for assay [3] is Rattus norvegicus. Put plainly: Hypolipidemic effects(plasma cholesterol) in male rats. In a few lines: as §1
Assay [4] is filed under the species Rattus norvegicus. Put plainly: Hypolipidemic effects(liver weight) in male rats. In a few lines: as §1
For assay [5], the system named is Rattus norvegicus. Put plainly: Hypolipidemic effects (high-density lipoprotein (HDL) cholesterol) in male rats;Compound was screening orally at 50 mg/Kg. In a few lines: as §1
Assay [6] relates to Rattus norvegicus. Put plainly: Hypolipidemic effects (Low-density lipoprotein (LDL) cholesterol) in male rats at 12.50 mg/kg. The note with it: dose 12.5 mg/kg. In a few lines:
(§2)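 Head-to-head oral dosing at 12.5, 25 and 50 mg/kg daily […] in male rats kept on a high lipid diet, alongside gemfibrozil reference. Plasma lipid fractions and liver weight expressed as % change vs controls.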

The subject of assay [7] is Rattus norvegicus. Put plainly: Hypolipidemic effects(plasma TG) in male rats at 12.50 mg/kg. The note with it: dose 12.5 mg/kg. Summed up:
as §2

Assay [8] has as its system Rattus norvegicus. Put plainly: Hypolipidemic effects(plasma cholesterol) in male rats at 12.50 mg/kg. The note with it: dose 12.5 mg/kg. Summed up: as §2
Assay [9] relates to Rattus norvegicus. Put plainly: Hypolipidemic effects (Low-density lipoprotein (LDL) cholesterol) in male rats at 25 mg/kg. Summed up:
as §2

The test system of assay [10] is Rattus norvegicus. Put plainly: Hypolipidemic effects as the ratio of (HDL/LDL) in male rats at dose 50 mg/kg. Summed up: (§3)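 Male rats on a high lipid diet, dosed orally […] at 12.5, 25 or 50 mg/kg, with gemfibrozil reference. HDL/LDL (VLDL included) ratio from densitometry of polyacrylamide gel electrophoresis patterns of plasma. Expressed as % change vs controls.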

The test system of assay [11] is Rattus norvegicus. Put plainly: Hypolipidemic effects(plasma cholesterol) in male rats;Compound was screening orally at 50 mg/Kg. Summed up: as §1
Assay [12] concerns Rattus norvegicus. Put plainly: Hypolipidemic effects(plasma TG) in male rats at 25 mg/kg. Summed up:
as §2

Assay [13] has as its system Rattus norvegicus. Put plainly: Hypolipidemic effects(plasma cholesterol) in male rats at 25 mg/kg. In a few lines:
as §2

Assay [14] has as its system Rattus norvegicus. Put plainly: Hypolipidemic effects(liver weight) in male rats at 12.50 mg/kg. The conditions noted are these: dose 12.5 mg/kg. In a few lines:
as §2

Assay [15] has as its system Rattus norvegicus. Put plainly: Hypolipidemic effects as the ratio of (HDL/LDL) in male rats at dose 12.5 mg/kg. Summed up: as §3
Assay [16] deals with Rattus norvegicus. Put plainly: Hypolipidemic effects(plasma TG) in male rats;Compound was screening orally at 50 mg/Kg. Summed up: as §1
Assay [17] concerns Rattus norvegicus. Put plainly: Hypolipidemic effects (high-density lipoprotein (HDL) cholesterol) in male rats; Compound was screening orally at 50 mg/Kg. Summed up: as §1
For assay [18], the system named is Rattus norvegicus. Put plainly: Hypolipidemic effects(liver weight) in male rats at 25 mg/kg. In a few lines:
as §2

In assay [19] the test system is Rattus norvegicus. Put plainly: Hypolipidemic effects (high-density lipoprotein (HDL) cholesterol) in male rats at 12.50 mg/kg. The conditions noted are these: dose 12.5 mg/kg. In a few lines:
as §2

For assay [20], the system named is Rattus norvegicus. Put plainly: Hypolipidemic effects as the ratio of (HDL/LDL) in male rats at dose 25 mg/kg. In a few lines: as §3
Assay [21] deals with Rattus norvegicus. Put plainly: Hypolipidemic effects (high-density lipoprotein (HDL) cholesterol) in male rats at 25 mg/kg. In a few lines:
as §2

Assay [22] deals with Rattus norvegicus. Put plainly: Hypolipidemic effects(plasma TG) in male rats at 50 mg/kg. Summed up: as §2
For assay [23], the system named is Rattus norvegicus. Put plainly: Hypolipidemic effects(plasma cholesterol) in male rats at 50 mg/kg. Summed up: as §2
The subject of assay [24] is Rattus norvegicus. Put plainly: Hypolipidemic effects (high-density lipoprotein (HDL) cholesterol) in male rats at 50 mg/kg; Compound was screening orally at 50 mg/Kg. Summed up:
as §1

Assay [25] deals with Rattus norvegicus. Put plainly: Hypolipidemic effects(liver weight) in male rats at 50 mg/kg. In a few lines:
as §2

Assay [26] deals with Rattus norvegicus. Put plainly: Hypolipidemic effects (Low-density lipoprotein (LDL) cholesterol) in male rats at 50 mg/kg; Compound was screening orally at 50 mg/Kg. Summed up: as §1
In assay [27] the test system is Rattus norvegicus. Put plainly: Hypolipidemic effects (high-density lipoprotein (HDL) cholesterol) in male rats at 50 mg/kg orally. The conditions noted are these: route oral. In a few lines:
as §2

The test system of assay [28] is Rattus norvegicus. Put plainly: Hypolipidemic effects (high-density lipoprotein (HDL) cholesterol) in male rats at 50 mg/kg. In a few lines:
as §2

In assay [29] the test system is Rattus norvegicus. Put plainly: Hypolipidemic effects (Low-density lipoprotein (LDL) cholesterol) in male rats at 50 mg/kg. Summed up: as §2
Assay [30] relates to Rattus norvegicus. Put plainly: Hypolipidemic effects (high-density lipoprotein (HDL) cholesterol) in male rats at a dose of 50 mg/kg; Compound was screening orally at 50 mg/Kg. Summed up:
as §1

Assay [31] relates to Rattus norvegicus. Put plainly: Hypolipidemic effects(plasma cholesterol) in male rats at a dose of 50 mg/kg. Summed up: as §1
In assay [32] the test system is Rattus norvegicus. Put plainly: Hypolipidemic effects(liver weight) in male rats at 12.5 mg/kg. In a few lines:
as §2

The subject of assay [33] is Rattus norvegicus. Put plainly: Hypolipidemic effects(plasma TG) in male rats at a dose of 50 mg/kg. Summed up:
as §1

Assay [34] has as its system Rattus norvegicus. Put plainly: Hypolipidemic effects (high-density lipoprotein (HDL) cholesterol) in male rats at 12.5 mg/kg. In a few lines:
as §2

The subject of assay [35] is Rattus norvegicus. Put plainly: Hypolipidemic effects (Low-density lipoprotein (LDL) cholesterol) in male rats at a dose of 50 mg/kg; Compound was screening orally at 50 mg/Kg. Summed up:
as §1

Experimental findings from ChEMBL document CHEMBL1122242, “Phenylenebis(oxy)bis[2,2-dimethylpentanoic acid]s: agents that elevate high-density lipoproteins” (1983) are described below.

Where “and” joins values, the source holds several entries; their conditions need not be identical. Identical values can stand only once.

For the molecule `COC(=O)C(C)(C)CCCOc1cccc(OC)c1OCCCC(C)(C)C(=O)OC`, the Change in the assay listed under Rattus norvegicus [1], in the assay filed under Rattus norvegicus [2], in the assay listed under Rattus norvegicus [3], in the assay listed under Rattus norvegicus [4] and in the assay on Rattus norvegicus [5] was 0% throughout.
Consider `CC(C)(CCCOc1ccc(SCCCC(C)(C)C(=O)O)cc1)C(=O)O`, for which the Change in the assay with Rattus norvegicus [6] is recorded as -25%; in the assay with Rattus norvegicus [7] it was 0%; in the assay filed under Rattus norvegicus [1], -51%; in the assay on Rattus norvegicus [8], -19%; in the assay on Rattus norvegicus [9] it was -40%; in the assay with Rattus norvegicus [10], 785%. For the same molecule, the Change is listed as -44% with Rattus norvegicus [11]; 37% in the assay on Rattus norvegicus [12]; -22% with Rattus norvegicus [13]; 0% in the assay on Rattus norvegicus [14]; 101% in the assay on Rattus norvegicus [15]; -40% in the assay on Rattus norvegicus [16]. The Change in the assay with Rattus norvegicus [17] is recorded as 628%; with Rattus norvegicus [18], 6%; with Rattus norvegicus [19] it was 74%; in the assay with Rattus norvegicus [20], 302%; in the assay filed under Rattus norvegicus [4], 18%; in the assay on Rattus norvegicus [21], 232%.
For `COC(=O)C(C)(C)CCCOc1ccc(OCCCC(C)(C)C(=O)OC)c(C)c1`, the Change is on record as -54% with Rattus norvegicus [6]; 0% with Rattus norvegicus [7]; 62% in the assay with Rattus norvegicus [22]; -43% in the assay with Rattus norvegicus [8]; -37% with Rattus norvegicus [23]; -65% in the assay on Rattus norvegicus [9]. Moreover, the Change with Rattus norvegicus [10] is 1009%; in the assay on Rattus norvegicus [24], 743%; with Rattus norvegicus [12], 0%; with Rattus norvegicus [25], 38%; with Rattus norvegicus [13] it was -41%; with Rattus norvegicus [14], 13%. In addition, the Change in the assay with Rattus norvegicus [15] is given as 142%; in the assay on Rattus norvegicus [26] it was -71%; with Rattus norvegicus [18], 25%; with Rattus norvegicus [19] it was 102%; in the assay on Rattus norvegicus [20] it was 452%; in the assay on Rattus norvegicus [21] it was 269%.
With `CC(C)(CCCCOc1ccc(OCCCCC(C)(C)C(=O)O)cc1)C(=O)O`, the Change in the assay on Rattus norvegicus [6] is listed as -40%; in the assay on Rattus norvegicus [7], -16%; with Rattus norvegicus [22] it was -20%; with Rattus norvegicus [8], -33%; in the assay with Rattus norvegicus [23], 0%; in the assay with Rattus norvegicus [9] it was -50%. Moreover, the Change in the assay on Rattus norvegicus [10] is 1722%; in the assay with Rattus norvegicus [27], 1477%; in the assay on Rattus norvegicus [12], 0%; in the assay on Rattus norvegicus [25], 36%; in the assay with Rattus norvegicus [13], -35%; with Rattus norvegicus [14], 4%. The Change in the assay on Rattus norvegicus [28] was 1477%; with Rattus norvegicus [15], 180%; in the assay on Rattus norvegicus [18] it was 14%; in the assay on Rattus norvegicus [19], 81%; with Rattus norvegicus [20] it was 339%; with Rattus norvegicus [21], 227%.
In the case of `CC(C)(CCCOc1ccc(OCCCC(C)(C)C(=O)O)c(Cl)c1)C(=O)O`, the Change is given as -74% in the assay with Rattus norvegicus [6]; -28% with Rattus norvegicus [7]; 0% in the assay with Rattus norvegicus [22]; -65% in the assay with Rattus norvegicus [8]; -53% with Rattus norvegicus [23]; -77% in the assay on Rattus norvegicus [9]. The Change is 1445% in the assay on Rattus norvegicus [10]; 753% in the assay on Rattus norvegicus [24]; -31% with Rattus norvegicus [12]; 38% in the assay on Rattus norvegicus [25]; -60% in the assay on Rattus norvegicus [13]; 8% in the assay with Rattus norvegicus [14]. In addition, the Change is reported as 753% in the assay with Rattus norvegicus [28]; 242% in the assay with Rattus norvegicus [15]; -62% with Rattus norvegicus [26]; -62% in the assay on Rattus norvegicus [29]; 18% with Rattus norvegicus [18]; 94% in the assay on Rattus norvegicus [19]. The Change in the assay on Rattus norvegicus [20] is recorded as 493%; with Rattus norvegicus [21], 206%.
Take `CC(C)(CCCOc1ccc(OCCCC(C)(C)C(=O)O)c(-c2ccccc2)c1)C(=O)O`: the Change in the assay on Rattus norvegicus [6] is reported as -78%; in the assay with Rattus norvegicus [7] it was 32%; in the assay with Rattus norvegicus [22] it was 31%; with Rattus norvegicus [8], -53%; in the assay with Rattus norvegicus [23], -27%; in the assay with Rattus norvegicus [9] it was -72%. Moreover, the Change with Rattus norvegicus [10] is given as 2432%; in the assay on Rattus norvegicus [24], 1410%; in the assay with Rattus norvegicus [12], 82%; in the assay with Rattus norvegicus [25] it was 34%; in the assay on Rattus norvegicus [13] it was -52%; with Rattus norvegicus [14], 13%. Further, the Change in the assay on Rattus norvegicus [15] is recorded as 945%; in the assay with Rattus norvegicus [26] it was -85%; in the assay on Rattus norvegicus [18], 22%; in the assay on Rattus norvegicus [19] it was 518%; in the assay with Rattus norvegicus [20], 1798%; in the assay on Rattus norvegicus [21] it was 741%.
For `Cc1ccc(C)c(OCCCC(C)(C)C(=O)O)c1` [GEMFIBROZIL], the Change was -16% in the assay with Rattus norvegicus [6]; 45% in the assay on Rattus norvegicus [7]; 339% in the assay with Rattus norvegicus [30]; 0% with Rattus norvegicus [31]; 57% and 69% in the assay on Rattus norvegicus [22] (50 mg/kg); 0% with Rattus norvegicus [8]. The Change in the assay with Rattus norvegicus [23] (50 mg/kg) is -26% and -29%; in the assay on Rattus norvegicus [9] (25 mg/kg) it was -22% [middle of 4 runs]; with Rattus norvegicus [10] (50 mg/kg), 364% and 594% and 405%; with Rattus norvegicus [32] it was 7% and 4%; in the assay with Rattus norvegicus [12] (25 mg/kg) it was 64% [middle of 5 runs]; with Rattus norvegicus [25] (50 mg/kg), 17% and 26% and 13%. For the same molecule, the Change is 7% with Rattus norvegicus [14]; 498% and 306% with Rattus norvegicus [28] (50 mg/kg); 98% [middle of 5 runs] in the assay on Rattus norvegicus [15] (12.5 mg/kg); -42% in the assay on Rattus norvegicus [29]; 10% and 8% and 9% and 11% in the assay on Rattus norvegicus [18] (25 mg/kg); 134% in the assay on Rattus norvegicus [19]. The Change in the assay on Rattus norvegicus [33] was 233%; in the assay with Rattus norvegicus [20] (25 mg/kg), 214% [middle of 5 runs]; in the assay with Rattus norvegicus [34] it was 88% and 134% and 116% and 133%; in the assay with Rattus norvegicus [21] (25 mg/kg), 215% and 257% and 171% and 236% and 246%; with Rattus norvegicus [35], -32%.
